Assay [1] deals with Ramos. In words: Antiproliferative activity against human Ramos cells assessed as reduction in cell viability after 24 hrs by resazurin dye-based spectrophotometric method. It counts as functional. The gist of the method:
(§1)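 Cells (DSMZ stock) seeded at 0.5 x 10⁶ cells/mL and exposed to escalating compound concentrations (up to 30 μM) for 24 or 72 h; resazurin 40 μM added for the final 3 h. Resorufin fluorescence read at ex 535/em 590 nm. Viability normalized to 0.1% DMSO controls (100%). IC50 from nonlinear regression; mean of three independent experiments.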
(Resazurin is reduced to fluorescent resorufin, in cell work by metabolically active cells.)

Assay [2] has as its system Ramos. In words: Antiproliferative activity against human Ramos cells assessed as reduction in cell viability after 72 hrs by resazurin dye-based spectrophotometric method. It counts as functional. An outline of the steps: as §1
Assay [3] is described as follows: Antiproliferative activity against human Jurkat J16 cells assessed as reduction in cell viability after 24 hrs by resazurin dye-based spectrophotometric method. The format is functional. An outline of the steps: as §1
Assay [4] in a line: Antiproliferative activity against human Jurkat J16 cells assessed as reduction in cell viability after 72 hrs by resazurin dye-based spectrophotometric method. It counts as functional. The gist of the method:
as §1

Assay [5] relates to Ramos. The assay is described as follows: Induction of apoptosis in human Ramos cells assessed as caspase-3 activation at 0.3 uM using AcDEVD-AMC as substrate preincubated for up to 8 hrs followed by substrate addition and measured after 60 mins by spectrophotometric method. The format is functional, cell-based. An outline of the steps: (§2)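 Cells in 96-well plates treated for up to 8 h, alongside staurosporine 2.5 μM as positive control. Lysis in caspase buffer (20 mM HEPES, 84 mM KCl, 10 mM MgCl₂, 200 μM EDTA/EGTA, 0.5% NP-40, protease inhibitors), then reaction buffer with Ac-DEVD-AMC added. AMC fluorescence increase followed at 37 °C for at least 60 min.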

The test system of assay [6] is Ramos. In words: Induction of apoptosis in human Ramos cells assessed as caspase-3 activation at 1 uM using AcDEVD-AMC as substrate preincubated for up to 8 hrs followed by substrate addition and measured after 60 mins by spectrophotometric method. It counts as functional, cell-based. The gist of the method:
as §2

Assay [7] is filed under the species Homo sapiens. The assay is described as follows: Induction of apoptosis in human Jurkat J16 cells assessed as caspase-3 activation at 0.3 uM using AcDEVD-AMC as substrate preincubated for up to 8 hrs followed by substrate addition and measured after 60 mins by spectrophotometric method. It counts as functional, cell-based. The gist of the method:
as §2

The species named for assay [8] is Homo sapiens. The assay is described as follows: Induction of apoptosis in human Jurkat J16 cells assessed as caspase-3 activation at 1 uM using AcDEVD-AMC as substrate preincubated for up to 8 hrs followed by substrate addition and measured after 60 mins by spectrophotometric method. It counts as functional, cell-based. An outline of the steps: as §2
Assay [9] relates to Ramos. The assay is described as follows: Induction of apoptosis in human Ramos cells assessed as increase in cleaved PARP1 protein expression at 1 uM after 2 to 8 hrs by immunoblotting analysis. It counts as functional, cell-based. The gist of the method:
(§3)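 Ramos cells exposed to compound for 2-8 h at concentrations chosen from the cytotoxicity data, with or without the pan-caspase inhibitor Q-VD-OPh (10 μM). Cells were harvested, lysed and immunoblotted with mouse anti-PARP1, using GAPDH as loading control. Detection used IRDye800/680 secondary antibodies on an infrared imager.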
On the technique in general: A western blot detects proteins with antibodies after separation by electrophoresis.

In assay [10] the test system is Ramos. In words: Induction of apoptosis in human Ramos cells assessed as increase in cleaved PARP1 protein expression at 1 uM after 2 to 8 hrs in presence of caspace-inhibitor Q-VD-Oph by immunoblotting analysis. It counts as functional, cell-based. The gist of the method: as §3
The test system of assay [11] is Ramos. The assay is described as follows: Induction of apoptosis in human Ramos cells assessed as caspase-3 activation at 3 uM using AcDEVD-AMC as substrate preincubated for up to 8 hrs followed by substrate addition and measured after 60 mins by spectrophotometric method. The format is functional, cell-based. The gist of the method:
as §2

The species entered for assay [12] is Homo sapiens. In words: Induction of apoptosis in human Jurkat J16 cells assessed as caspase-3 activation at 3 uM using AcDEVD-AMC as substrate preincubated for up to 8 hrs followed by substrate addition and measured after 60 mins by spectrophotometric method. The format is functional, cell-based. The gist of the method:
as §2

Assay [13] concerns the target Sphingosine kinase 1 (Homo sapiens) (UniProt Q9NYA1). The assay is described as follows: Inhibition of SK1 (unknown origin) at 10 uM using sphingosine as substrate preincubated for 15 mins followed by substrate addition and measured after 30 mins by fluorescence based assay relative to control. The gist of the method: (§4)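 Compound at 10 µM preincubated 15 min with SK1 (0.5 U/mL final) or SK2 (0.1 U/mL final). Sphingosine 5 µM plus ATP added; reaction 30 min (SK1) or 60 min (SK2) at room temperature. Buffer: 50 mM HEPES pH 7.5, 4 mM MgCl₂, 100 µM orthovanadate, 1 mM DTT, 0.01% Brij 35, 2 mM EGTA. Fluorescent detection reagent added for 60 min in the dark. Inhibition = 100 minus blank-corrected relative fluorescence. Triplicates, two independent experiments; mean ± SEM.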

Assay [14] deals with T1, Sphingosine kinase 2 (Homo sapiens) (UniProt Q9NRA0).
T1 sequence (whole entry): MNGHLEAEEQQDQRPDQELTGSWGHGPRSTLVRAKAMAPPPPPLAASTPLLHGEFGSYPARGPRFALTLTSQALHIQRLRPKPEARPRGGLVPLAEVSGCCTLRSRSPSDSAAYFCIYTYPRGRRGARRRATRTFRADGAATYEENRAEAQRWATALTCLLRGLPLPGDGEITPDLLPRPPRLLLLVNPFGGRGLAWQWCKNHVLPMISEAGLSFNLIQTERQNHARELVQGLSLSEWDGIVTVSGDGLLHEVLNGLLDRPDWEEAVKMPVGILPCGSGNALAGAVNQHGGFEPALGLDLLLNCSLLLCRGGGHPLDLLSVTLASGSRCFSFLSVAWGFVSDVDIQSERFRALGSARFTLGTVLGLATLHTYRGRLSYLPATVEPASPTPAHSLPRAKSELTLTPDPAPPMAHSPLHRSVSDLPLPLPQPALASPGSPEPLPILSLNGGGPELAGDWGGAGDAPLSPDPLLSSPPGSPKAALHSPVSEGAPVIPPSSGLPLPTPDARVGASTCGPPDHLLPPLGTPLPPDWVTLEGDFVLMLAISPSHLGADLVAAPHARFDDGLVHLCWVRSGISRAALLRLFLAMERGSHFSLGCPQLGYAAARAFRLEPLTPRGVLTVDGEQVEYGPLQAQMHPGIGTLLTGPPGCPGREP
The assay is described as follows: Inhibition of SK2 (unknown origin) at 10 using sphingosine as substrate preincubated for 15 mins followed by substrate addition and measured after 60 mins by fluorescence based assay relative to control. The gist of the method:
as §4

In assay [15] the test system is Ramos. The assay is described as follows: Induction of apoptosis in human Ramos cells assessed as caspase-3 activation at 2.5 uM using AcDEVD-AMC as substrate preincubated for up to 8 hrs followed by substrate addition and measured after 60 mins by spectrophotometric method. The format is functional, cell-based. An outline of the steps:
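Ramos cells (DSMZ) plated in 96-well plates and treated for up to 8 h. Cells were then lysed in caspase buffer (20 mM HEPES, 84 mM KCl, 10 mM MgCl2, 200 µM EDTA/EGTA, 0.5% NP-40, protease inhibitors). Reaction buffer with Ac-DEVD-AMC was added, and AMC fluorescence increase was read at 37 °C for at least 60 min. Positive control: staurosporine 2.5 µM.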

Assay [16] concerns Ramos. In words: Induction of apoptosis in human Ramos cells assessed as caspase-3 activation at 10 uM using AcDEVD-AMC as substrate preincubated for up to 8 hrs followed by substrate addition and measured after 60 mins by spectrophotometric method. It counts as functional, cell-based. The gist of the method: as §2
Assay [17] is filed under the species Homo sapiens. In words: Induction of apoptosis in human Jurkat J16 cells assessed as caspase-3 activation at 10 uM using AcDEVD-AMC as substrate preincubated for up to 8 hrs followed by substrate addition and measured after 60 mins by spectrophotometric method. It counts as functional, cell-based. An outline of the steps:
as §2

The subject of assay [18] is Ramos. In words: Induction of apoptosis in human Ramos cells assessed as increase in cleaved PARP1 protein expression at 10 uM after 2 to 8 hrs by immunoblotting analysis. The format is functional, cell-based. An outline of the steps:
as §3

The test system of assay [19] is Ramos. In words: Induction of apoptosis in human Ramos cells assessed as increase in cleaved PARP1 protein expression at 10 uM after 2 to 8 hrs in presence of caspace-inhibitor Q-VD-Oph by immunoblotting analysis. It counts as functional, cell-based. The gist of the method:
as §3

Assay [20] relates to Ramos. In words: Induction of apoptosis in human Ramos cells assessed as increase in cleaved PARP1 protein expression at 0.1 uM after 2 to 8 hrs by immunoblotting analysis. The format is functional, cell-based. An outline of the steps: as §3
Assay [21] has as its system Ramos. The assay is described as follows: Induction of apoptosis in human Ramos cells assessed as caspase-3 activation at 0.1 uM using AcDEVD-AMC as substrate preincubated for up to 8 hrs followed by substrate addition and measured after 60 mins by spectrophotometric method. It counts as functional, cell-based. An outline of the steps: as §2
Assay [22] is filed under the species Homo sapiens. The assay is described as follows: Induction of apoptosis in human Jurkat J16 cells assessed as caspase-3 activation at 0.1 uM using AcDEVD-AMC as substrate preincubated for up to 8 hrs followed by substrate addition and measured after 60 mins by spectrophotometric method. It counts as functional, cell-based. An outline of the steps: as §2
Assay [23] has as its system Ramos. In words: Induction of apoptosis in human Ramos cells assessed as increase in cleaved PARP1 protein expression at 0.1 uM after 2 to 8 hrs in presence of caspace-inhibitor Q-VD-Oph by immunoblotting analysis. The format is functional, cell-based. The gist of the method: as §3

The source made the active and inactive calls. The rule behind the calls is not given here.

Data on 7 compounds can be found in ChEMBL document CHEMBL4346731, “Novel meriolin derivatives as rapid apoptosis inducers” (Bioorg Med Chem, 2019).

Sequence of Sphingosine kinase 1 (Homo sapiens) (Q9NYA1 whole entry): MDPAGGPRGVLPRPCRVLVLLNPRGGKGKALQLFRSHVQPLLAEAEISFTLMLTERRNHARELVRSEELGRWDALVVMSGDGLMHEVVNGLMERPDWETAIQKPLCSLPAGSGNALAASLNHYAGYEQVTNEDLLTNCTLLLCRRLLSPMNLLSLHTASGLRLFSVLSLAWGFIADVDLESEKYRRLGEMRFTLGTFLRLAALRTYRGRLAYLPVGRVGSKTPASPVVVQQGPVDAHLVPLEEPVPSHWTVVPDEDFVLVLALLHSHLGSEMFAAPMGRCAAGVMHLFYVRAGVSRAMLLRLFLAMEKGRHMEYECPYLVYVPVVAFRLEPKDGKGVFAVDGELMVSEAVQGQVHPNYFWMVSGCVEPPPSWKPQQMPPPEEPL

As a reminder, the IC50 is the concentration that gives 50% inhibition. For `Nc1cc(-c2c[nH]c3ncccc23)nc(N)n1`, the half-inhibitory concentration (IC50) in the assay on Ramos [1] is 370 nM; in the assay on Ramos [2] it was 240 nM; in assay [3], 430 nM; in assay [4] it was 210 nM. Also, the result with Ramos [5], in the assay with Ramos [6], in the assay listed under Homo sapiens [7], in the assay filed under Homo sapiens [8] and with Ramos [9] was Active. Also, the result in the assay with Ramos [10] was inactive.

The inhibition is the share of the control response that was lost under treatment. Regarding `Nc1cc(-c2c[nH]c3ncccc23)ccn1`, the IC50 is 970 nM in the assay with Ramos [1], 600 nM in the assay on Ramos [2], 870 nM in [3] and 480 nM in assay [4]. For the same compound, the result in the assay with Ramos [6], with Ramos [11], in the assay listed under Homo sapiens [8], in the assay filed under Homo sapiens [12] and with Ramos [9] was Active. The result with Ramos [10] was inactive. Further, the inhibition in [13] turned out to be 10%; in [14], 39%.

For the compound `CN[C@@H]1C[C@H]2O[C@@](C)([C@@H]1OC)n1c3ccccc3c3c4c(c5c6ccccc6n2c5c31)C(=O)NC4`, in the assay on Ramos [15], the outcome was Active.

As to `Nc1nccc(-c2c[nH]c3ncccc23)n1` [MERIOLIN 1], the result in the assay on Ramos [16], in the assay with Ramos [11], in the assay listed under Homo sapiens [12], in the assay filed under Homo sapiens [17] and with Ramos [18] was Active. In addition, the IC50 with Ramos [1] was found to be 4800 nM; with Ramos [2], 3730 nM; in [3] it was 4530 nM; in assay [4] it was 2740 nM. Moreover, the outcome with Ramos [19] was inactive. In addition, the inhibition in assay [13] turned out to be 10%; in assay [14], 72%.

`c1ccc(CNc2ccc(-c3c[nH]c4ncccc34)cn2)cc1`: the IC50 in the assay on Ramos [1] came out at 300 nM; in the assay on Ramos [2] it was 180 nM; in [3], 240 nM; in [4], 110 nM. Further, the outcome with Ramos [5], with Ramos [6], in the assay listed under Homo sapiens [7], in the assay listed under Homo sapiens [8] and in the assay with Ramos [9] was Active. For the same compound, the outcome in the assay with Ramos [10] was inactive.

Regarding `COc1cc(-c2c[nH]c3ncccc23)nc(N)n1`, the outcome with Ramos [16], with Ramos [11], in the assay listed under Homo sapiens [12], in the assay filed under Homo sapiens [17] and in the assay on Ramos [18] was Active. The IC50 in the assay on Ramos [1] amounted to 6040 nM; with Ramos [2], 3900 nM; in [3], 5560 nM; in assay [4] it was 3080 nM. In addition, the result in the assay with Ramos [19] was inactive.

`Nc1cc(-c2c[nH]c3ncccc23)cc(N)n1`: the result in the assay with Ramos [20], in the assay on Ramos [21], in the assay on Ramos [5], in the assay listed under Homo sapiens [22] and in the assay listed under Homo sapiens [7] was Active. Besides, the 50% inhibitory concentration (IC50) in the assay on Ramos [1] was 110 nM; in the assay on Ramos [2], 70 nM; in [3], 110 nM; in assay [4] it was 60 nM. Further, the result in the assay with Ramos [23] was inactive. For the same compound, the inhibition in assay [13] came out at 18%; in [14], 87%.
